Experiments:
Type in all cases: functional
[1] = Growth inhibition of human Hs 578T cells assessed as cell growth at 10^-5 M after 48 hrs by sulforhodamine B assay; conditions: read-out: Activity
Outline: (§1)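 NCI 60-cell-line primary screen. Single concentration of 10^-5 M, 48 h incubation. End point by sulforhodamine B protein staining read spectrophotometrically. Reported as percent growth of treated cells relative to untreated control cells.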

ACHN = test: Growth inhibition of human ACHN cells assessed as cell growth at 10^-5 M after 48 hrs by sulforhodamine B assay; conditions: read-out: Activity; outline: as §1
NCI-H226 = test: Growth inhibition of human NCI-H226 cells after 48 hrs by sulforhodamine B assay; conditions: NCI-H226, 48 h; for CC50: read-out: LC50 (the source's name)
Outline: (§2)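 NCI five-dose screen on the full 60-cell-line panel. Cells were given 10-fold dilutions from 10^-4 to 10^-8 M with continuous 48 h exposure, and growth was read by SRB staining. Percent growth was taken from time-zero, control and treated absorbances. GI50, TGI and LC50 were then derived, the GI50 being the concentration that gives a 50% lower net protein increase than control.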

CCRF-CEM = test: Growth inhibition of human CCRF-CEM cells after 48 hrs by sulforhodamine B assay
Outline: (§3)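 NCI 60-panel five-dose test at 10-fold dilutions, 10^-4 to 10^-8 M, with 48 h continuous exposure and SRB protein read-out. Percent growth derived from time-zero, untreated-control and treated absorbances. GI50 is the concentration where [(Ti-Tz)/(C-Tz)]×100 = 50. TGI is taken at Ti = Tz. LC50 is taken at [(Ti-Tz)/Tz]×100 = -50.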

SNB-19 = test: Growth inhibition of human SNB19 cells after 48 hrs by sulforhodamine B assay; conditions: SNB-19, 48 h
Outline: (§4)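 NCI 60-cell panel, five concentrations (10-fold dilutions, 0.01–100 µM), 48 h continuous exposure; SRB protein stain read spectrophotometrically. Percent growth from time-zero, untreated-control and treated absorbances. GI50 is the concentration giving 50% lower net protein increase than control. Values beyond the tested range are reported as more or less than the highest or lowest concentration.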

HL-60(TB) = test: Growth inhibition of human HL-60(TB) cells after 48 hrs by sulforhodamine B assay; conditions: HL-60, 48 h; for CC50: read-out: LC50 (the source's name)
Outline: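 NCI 60-panel five-dose screen: cells exposed continuously for 48 h to 10-fold dilutions from 10^-4 to 10^-8 M; SRB protein staining read spectrophotometrically. Percent growth from time-zero, untreated-control and treated absorbances; GI50 is the concentration giving 50% lower net protein increase than control.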

COLO 205 = test: Growth inhibition of human COLO205 cells assessed as cell growth at 10^-5 M after 48 hrs by sulforhodamine B assay; conditions: COLO 205, 48 h, read-out: Activity; outline: as §1
K562 = test: Growth inhibition of human K562 cells assessed as cell growth at 10^-5 M after 48 hrs by sulforhodamine B assay; conditions: K562, 48 h, read-out: Activity; outline: as §1
HOP-62 = test: Growth inhibition of human HOP62 cells after 48 hrs by sulforhodamine B assay; conditions: HOP-62, 48 h; outline: as §3
NCI-H23 = test: Growth inhibition of human NCI-H23 cells after 48 hrs by sulforhodamine B assay; conditions: NCI-H23, 48 h; for CC50: read-out: LC50 (the source's name); outline: as §2
Malme-3M = test: Growth inhibition of human MALME-3M cells assessed as cell growth at 10^-5 M after 48 hrs by sulforhodamine B assay; conditions: read-out: Activity; outline: as §1
U-251 = test: Growth inhibition of human U251 cells after 48 hrs by sulforhodamine B assay; conditions: U-251, 48 h; outline: as §4
[2] = Growth inhibition of human HCC2998 cells assessed as cell growth at 10^-5 M after 48 hrs by sulforhodamine B assay; conditions: HCC 2998, 48 h, read-out: Activity; outline: as §1
BT-549 = test: Growth inhibition of human BT549 cells after 48 hrs by sulforhodamine B assay; conditions: BT-549, 48 h; outline: as §3
A498 = test: Growth inhibition of human A498 cells assessed as cell growth at 10^-5 M after 48 hrs by sulforhodamine B assay; conditions: A498, 48 h, read-out: Activity; outline: as §1
CAKI-1 = test: Growth inhibition of human CAKI-1 cells assessed as cell growth at 10^-5 M after 48 hrs by sulforhodamine B assay; conditions: CAKI-1, 48 h, read-out: Activity; outline: as §1
SK-MEL-5 = test: Growth inhibition of human SK-MEL-5 cells assessed as cell growth at 10^-5 M after 48 hrs by sulforhodamine B assay; conditions: SK-MEL-5, 48 h, read-out: Activity
Outline: (§5)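 NCI 60-cell-line primary one-dose screen. Cells were exposed to a single 10^-5 M concentration for 48 h. The end point was sulforhodamine B protein staining, read spectrophotometrically. Results are reported as percent growth of treated cells relative to untreated control cells.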

PC-3 = test: Growth inhibition of human PC3 cells assessed as cell growth at 10^-5 M after 48 hrs by sulforhodamine B assay; conditions: PC-3, 48 h, read-out: Activity; outline: as §5
[3] = Growth inhibition of human Hs 578T cells after 48 hrs by sulforhodamine B assay; conditions: for CC50: read-out: LC50 (the source's name); outline: as §3
RPMI-8226 = test: Growth inhibition of human RPMI8226 cells after 48 hrs by sulforhodamine B assay; conditions: RPMI-8226, 48 h; for CC50: read-out: LC50 (the source's name); outline: as §2
MCF7 = test: Growth inhibition of human MCF7 cells after 48 hrs by sulforhodamine B assay; conditions: MCF7, 48 h; outline: as §3
NCI-H522 = test: Growth inhibition of human NCI-H522 cells after 48 hrs by sulforhodamine B assay; conditions: NCI-H522, 48 h; for CC50: read-out: LC50 (the source's name); outline: as §2
T47D = test: Growth inhibition of human T47D cells assessed as cell growth at 10^-5 M after 48 hrs by sulforhodamine B assay; conditions: read-out: Activity
Outline: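 NCI primary one-dose screen: single concentration of 10^-5 M added to culture, 48 h incubation, SRB protein-dye endpoint. Percent growth of treated cells measured spectrophotometrically against untreated controls.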

RXF 393 = test: Growth inhibition of human RXF393 cells assessed as cell growth at 10^-5 M after 48 hrs by sulforhodamine B assay; conditions: RXF 393, 48 h, read-out: Activity; outline: as §5
A549 = test: Growth inhibition of human A549/ATCC cells after 48 hrs by sulforhodamine B assay; conditions: A549, 48 h; outline: as §3

`COc1cc(/C=C/C(=O)c2ccc(NC(=O)CN3CCN(c4cc5c(cc4F)c(=O)c(C(=O)O)cn5C4CC4)CC3)cc2)cc(OC)c1OC` gave a growth at 10 µM [1] of 76.8%, a growth at 10 µM (ACHN) of 10.8% and a GI50 (NCI-H226) of 0.95 µM. For the same molecule, the TGI (NCI-H226) was 26 µM, the CC50 (NCI-H226) was over 100 µM and the GI50 (CCRF-CEM) was 0.32 µM. It also gave an LC50 (concentration giving 50% net cell kill) (CCRF-CEM) of over 100 µM, a GI50 (SNB-19) of 2.78 µM and an LC50 (SNB-19) of over 100 µM. For the same molecule, the TGI (SNB-19) was over 100 µM, the GI50 (HL-60(TB)) was 1.11 µM and the TGI (HL-60(TB)) was over 100 µM. For the same molecule, the CC50 (HL-60(TB)) was over 100 µM, the growth at 10 µM (COLO 205) was -12.8% and the growth at 10 µM (K562) was 1.66%. For the same molecule, the GI50 (HOP-62) was 0.36 µM, the LC50 (concentration killing 50% of starting cells) (HOP-62) was 56.9 µM and the TGI (HOP-62) was 11.4 µM. For the same molecule, the GI50 (NCI-H23) was 0.56 µM, the TGI (NCI-H23) was 2.91 µM and the CC50 (NCI-H23) was 14.2 µM. For the same molecule, the growth at 10 µM (Malme-3M) was 31.4%, the GI50 (U-251) was 0.33 µM and the LC50 (concentration killing 50% of cells) (U-251) was 12.9 µM. For the same molecule, the TGI (U-251) was 1.29 µM, the growth at 10 µM [2] was -11.6% and the GI50 (BT-549) was 0.3 µM. For the same molecule, the LC50 (concentration giving 50% net cell kill) (BT-549) was 6.98 µM, the TGI (BT-549) was 1.17 µM and the growth at 10 µM (A498) was -43.8%. For the same molecule, the growth at 10 µM (CAKI-1) was 57.2%, the growth at 10 µM (SK-MEL-5) was -42.9% and the growth at 10 µM (PC-3) was 21.5%. For the same molecule, the GI50 [3] was 53.8 µM, the TGI [3] was over 100 µM and the CC50 [3] was over 100 µM. For the same molecule, the GI50 (RPMI-8226) was 0.29 µM, the TGI (RPMI-8226) was 0.77 µM and the CC50 (RPMI-8226) was over 100 µM. The GI50 (MCF7) was 0.47 µM, the LC50 (50% net cell kill) (MCF7) was over 100 µM and the TGI (MCF7) was over 100 µM. For the same molecule, the GI50 (NCI-H522) was 0.66 µM, the TGI (NCI-H522) was 3.19 µM and the CC50 (NCI-H522) was 17.9 µM. For the same molecule, the growth at 10 µM (T47D) was 17.6%, the growth at 10 µM (RXF 393) was -87.6% and the GI50 (A549) was 0.37 µM. It also gave an LC50 (concentration giving 50% net cell kill) (A549) of over 100 µM and a TGI (A549) of 2.14 µM.

`O=C(CN1CCN(c2cc3c(cc2F)c(=O)c(C(=O)O)cn3C2CC2)CC1)Nc1ccc(C(=O)/C=C/c2ccccc2)cc1` gave a growth at 10 µM [1] of 51.9%, a growth at 10 µM (ACHN) of 40% and a GI50 (NCI-H226) of 6.83 µM. The TGI (NCI-H226) was over 100 µM, the CC50 (NCI-H226) was over 100 µM and the GI50 (CCRF-CEM) was 4.09 µM. For the same molecule, the LC50 (concentration giving 50% net cell kill) (CCRF-CEM) was over 100 µM, the TGI (CCRF-CEM) was over 100 µM and the GI50 (SNB-19) was 3.05 µM. It also gave an LC50 (SNB-19) of over 100 µM, a TGI (SNB-19) of over 100 µM and a GI50 (HL-60(TB)) of 9.44 µM. The TGI (HL-60(TB)) was over 100 µM, the CC50 (HL-60(TB)) was over 100 µM and the growth at 10 µM (COLO 205) was 108%. The growth at 10 µM (K562) was 14.2%, the GI50 (HOP-62) was 4.46 µM and the LC50 (concentration killing 50% of starting cells) (HOP-62) was over 100 µM. For the same molecule, the TGI (HOP-62) was over 100 µM, the GI50 (NCI-H23) was 2.48 µM and the TGI (NCI-H23) was 14.3 µM. It also gave a CC50 (NCI-H23) of over 100 µM, a growth at 10 µM (Malme-3M) of 51% and a GI50 (U-251) of 2.92 µM. The LC50 (concentration killing 50% of cells) (U-251) was over 100 µM, the TGI (U-251) was over 100 µM and the growth at 10 µM [2] was 70.1%. It also gave a GI50 (BT-549) of 3.56 µM, an LC50 (concentration giving 50% net cell kill) (BT-549) of over 100 µM and a TGI (BT-549) of over 100 µM. For the same molecule, the growth at 10 µM (A498) was 57.7%, the growth at 10 µM (CAKI-1) was 73.1% and the growth at 10 µM (SK-MEL-5) was 13.6%. The growth at 10 µM (PC-3) was 55.2%, the GI50 [3] was 4.99 µM and the TGI [3] was over 100 µM. It also gave a CC50 [3] of over 100 µM, a GI50 (RPMI-8226) of 2.52 µM and a TGI (RPMI-8226) of 6.73 µM. The CC50 (RPMI-8226) was over 100 µM, the GI50 (MCF7) was 3.52 µM and the LC50 (50% net cell kill) (MCF7) was over 100 µM. For the same molecule, the TGI (MCF7) was over 100 µM, the GI50 (NCI-H522) was 1.7 µM and the TGI (NCI-H522) was 7.78 µM. For the same molecule, the CC50 (NCI-H522) was over 100 µM, the growth at 10 µM (T47D) was 85.1% and the growth at 10 µM (RXF 393) was 41.7%. For the same molecule, the GI50 (A549) was 2.41 µM and the LC50 (concentration giving 50% net cell kill) (A549) was over 100 µM.
